# Measured values reported in ChEMBL document CHEMBL3352680, “Triterpene lactones from cultures of Ganoderma sp. KM01” (J Nat Prod, 2014).
# The source made the active and inactive calls. The rule behind the calls is not given here.
# What was measured:
# NCI-H187 (human) = experiment: Cytotoxicity against human NCI-H187 cells up to 10 uM by colorimetric method
# KB = experiment: Cytotoxicity against human KB cells up to 10 uM by colorimetric method; assay type: functional, cell-based
# Plasmodium falciparum = experiment: Antimalarial activity against multidrug-resistant Plasmodium falciparum K1 assessed as reduction in parasite growth by [3H]-hypoxanthine uptake assay; assay type: functional, organism-based
# Summary of the method: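 P. falciparum K1 (multidrug-resistant) maintained in continuous in vitro culture. Microculture radioisotope technique: growth measured as [3H]-hypoxanthine uptake. IC50 is the concentration giving 50% reduction in parasite growth. Dihydroartemisinin was the positive control.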
# MCF7 = experiment: Cytotoxicity against human MCF7 cells up to 10 uM by colorimetric method; assay type: functional, cell-based
SMILES,Activity (NCI-H187 (human)),Activity (KB),IC50 (Plasmodium falciparum) [µM],Activity (MCF7)
CC1=CC[C@]2(OC[C@]34CCC5=C(CC[C@@H]6C(=C5)C=CC(=O)OC6(C)C)[C@]3(C)CC[C@@H]4[C@@H]2C)OC1=O,inactive,inactive,10,inactive
CC1=CC[C@@H]([C@@H](C)[C@H]2CC[C@@]3(C)C4=C(C=C5C=CC(=O)OC(C)(C)[C@@H]5CC4)CC[C@]23C)OC1=O,inactive,inactive,6,inactive
CC(=O)O[C@@H]1C[C@H]([C@H](C)[C@H]2CC=C(C)C(=O)O2)[C@@]2(C)CCC3=C(CC[C@@H]4C(=C3)C=CC(=O)OC4(C)C)[C@]12C [COLOSSOLACTONE E],inactive,inactive,10,inactive
C[C@H]1[C@@H](O)O[C@@H]2O[C@@]3(C)CC[C@H]4[C@H](C)CC[C@@H]1[C@@]24OO3 [ARTENIMOL],–,–,0.004,–
